According to ChEMBL document CHEMBL3091324, “The optimization of aminooxadiazoles as orally active inhibitors of Cdc7” (Bioorg Med Chem Lett, 2013):
In brackets after ≈: the same amount, converted by molar mass.

Tests used:
[1] = target: CDC7/DBF4 (Cell division cycle 7-related protein kinase/Activator of S phase kinase) (Homo sapiens, UniProt O00311); experiment: Inhibition of Cdc7/Dbf4 (unknown origin)-mediated MCM2 phosphorylation at Ser53 by protein A amplified luminescent proximity homogeneous assay; type: protein-complex assay
[2] = target: Cyclin-dependent kinase 2/cyclin E1 (Homo sapiens, UniProt P24941); experiment: Inhibition of CDK2/cyclin E (unknown origin) using ULight peptide as substrate by HTRF assay; type: protein-complex assay
[3] = Intrinsic clearance in human liver microsomes; type: ADME; conditions: read-out: CLH
[4] = target: Cell division cycle 7-related protein kinase (Homo sapiens, UniProt O00311); experiment: Inhibition of Cdc7-mediated MCM2 phosphorylation at Ser53 in human HCT116 cells after 14 hrs by immunostaining assay; type: cell-based, HCT-116
[5] = Intrinsic clearance in rat liver microsomes; type: ADME; conditions: read-out: CLH
Hepatocyte = experiment: Drug metabolism in rat hepatocytes assessed as GSH adduct level; type: ADME, cell-based
Homo sapiens = species: Homo sapiens; experiment: Selectivity ratio of IC50 for CDK2/cyclin E (unknown origin) to IC50 for Cdc7/Dbf4 (unknown origin)
[6] = Clearance in rat at 2 mg/kg, iv; type: ADME, organism-based; design: dose 2 mg/kg, route intravenous; conditions: in vivo
[7] = Volume of distribution at steady state in rat at 2 mg/kg, iv; type: ADME, organism-based; design: dose 2 mg/kg, route intravenous; conditions: in vivo, read-out: Vdss
[8] = Mean residence time in rat at 2 mg/kg, iv; type: ADME, organism-based; design: dose 2 mg/kg, route intravenous; conditions: in vivo
Mus musculus [9] = experiment: In vivo inhibition of Cdc7 in tumor of NCR/nude mouse xenografted with human HCT116 cells assessed as remaining Ser53 phosphorylated MCM2 level at 100 mg/kg, po measured at 16 hrs relative to control; type: functional, HCT-116
In short: (§1)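 Female NCR/nude mice (n = 3 per group) given single oral dose of 100 mg/kg; pMCM2 levels measured at 6 and 16 h, expressed as % remaining versus vehicle control group; significance by one-way ANOVA with Dunnett's test.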

[10] = Clearance in rat at 2 mg/kg, iv and 5 mg/kg, po; type: ADME, organism-based; conditions: in vivo
Mus musculus [11] = experiment: In vivo inhibition of Cdc7 in tumor of NCR/nude mouse xenografted with human HCT116 cells assessed as remaining Ser53 phosphorylated MCM2 level at 100 mg/kg, po measured at 6 hrs relative to control; type: functional, HCT-116; in short: as §1
[12] = Mean residence time in rat at 2 mg/kg, iv and 5 mg/kg, po; type: ADME, organism-based; conditions: in vivo
Plasma [13] = experiment: Unbound plasma concentration in NCR/nude mouse xenografted with human HCT116 cells at 100 mg/kg, po measured at 16 hrs by LC-MS analysis; type: ADME, organism-based, HCT-116; design: dose 100 mg/kg, route oral; conditions: in vivo
In short: (§2)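 Female NCR/nude mice (n = 3) dosed orally at 100 mg/kg; plasma sampled at 6 and 16 h; unbound concentration calculated from total plasma concentration and percent free fraction in mouse plasma.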

[14] = Solubility of the compound in simulated intestinal fluid; type: ADME
Plasma [15] = experiment: Unbound plasma concentration in NCR/nude mouse xenografted with human HCT116 cells at 100 mg/kg, po measured at 6 hrs by LC-MS analysis; type: ADME, organism-based, HCT-116; design: dose 100 mg/kg, route oral; conditions: in vivo; in short: as §2
CDK9/cyclin T1 = CDK9/cyclin T1 (Homo sapiens, UniProt P50750); experiment: Inhibition of CDK9/cyclin T1 (unknown origin) using 4eBP1 ULight peptide as substrate by HTRF assay; type: protein-complex assay
[16] = Oral bioavailability rat in 5 mg/kg; type: ADME, organism-based; conditions: in vivo
HCT-116 = experiment: Cytotoxicity against human HCT116 cells assessed as cell viability after days by CellTiterGlo assay; type: functional, cell-based
In short: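 HCT-116 cells exposed to compound for 4 d; cell viability IC50 determined.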

[17] = target: Cyclin-dependent kinase 1/cyclin B1 (Homo sapiens, UniProt P06493); experiment: Inhibition of CDK1/cyclin B (unknown origin) by HTRF assay; type: protein-complex assay
[18] = Volume of distribution at steady state in rat at 2 mg/kg, iv and 5 mg/kg, po; type: ADME, organism-based; conditions: in vivo, read-out: Vdss
[19] = Volume of distribution at steady state in rat at 1 mg/kg, iv and 5 mg/kg, po; type: ADME, organism-based; conditions: in vivo, read-out: Vdss
[20] = Clearance in rat at 1 mg/kg, iv and 5 mg/kg, po; type: ADME, organism-based; conditions: in vivo
[21] = Mean residence time in rat at 1 mg/kg, iv and 5 mg/kg, po; type: ADME, organism-based; conditions: in vivo
Mus musculus [22] = experiment: In vivo inhibition of Cdc7-mediated MCM2 phosphorylation at Ser53 in tumor of NCR/nude mouse xenografted with human HCT116 cells at 100 mg/kg, po; type: functional, organism-based; design: dose 100 mg/kg; conditions: HCT-116, TDE = time-dependent effect; in short: as §1

Chain of Cell division cycle 7-related protein kinase (O00311 whole entry): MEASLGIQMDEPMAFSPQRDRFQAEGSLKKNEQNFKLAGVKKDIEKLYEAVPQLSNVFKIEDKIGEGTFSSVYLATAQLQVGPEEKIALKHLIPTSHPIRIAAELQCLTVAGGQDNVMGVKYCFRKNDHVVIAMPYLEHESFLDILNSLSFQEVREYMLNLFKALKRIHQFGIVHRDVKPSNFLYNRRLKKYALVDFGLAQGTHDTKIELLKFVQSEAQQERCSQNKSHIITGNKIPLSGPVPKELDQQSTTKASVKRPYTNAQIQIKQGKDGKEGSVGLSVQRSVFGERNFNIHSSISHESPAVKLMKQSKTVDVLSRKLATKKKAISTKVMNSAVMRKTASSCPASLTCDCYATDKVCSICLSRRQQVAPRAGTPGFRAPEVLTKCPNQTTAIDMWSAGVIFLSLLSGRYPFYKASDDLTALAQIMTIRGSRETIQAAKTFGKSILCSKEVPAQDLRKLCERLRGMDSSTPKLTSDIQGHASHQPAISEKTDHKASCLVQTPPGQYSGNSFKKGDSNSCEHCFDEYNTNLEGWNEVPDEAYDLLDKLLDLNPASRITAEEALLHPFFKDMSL
Chain of CDC7/DBF4 (Cell division cycle 7-related protein kinase/Activator of S phase kinase) (Q9UBU7 whole entry): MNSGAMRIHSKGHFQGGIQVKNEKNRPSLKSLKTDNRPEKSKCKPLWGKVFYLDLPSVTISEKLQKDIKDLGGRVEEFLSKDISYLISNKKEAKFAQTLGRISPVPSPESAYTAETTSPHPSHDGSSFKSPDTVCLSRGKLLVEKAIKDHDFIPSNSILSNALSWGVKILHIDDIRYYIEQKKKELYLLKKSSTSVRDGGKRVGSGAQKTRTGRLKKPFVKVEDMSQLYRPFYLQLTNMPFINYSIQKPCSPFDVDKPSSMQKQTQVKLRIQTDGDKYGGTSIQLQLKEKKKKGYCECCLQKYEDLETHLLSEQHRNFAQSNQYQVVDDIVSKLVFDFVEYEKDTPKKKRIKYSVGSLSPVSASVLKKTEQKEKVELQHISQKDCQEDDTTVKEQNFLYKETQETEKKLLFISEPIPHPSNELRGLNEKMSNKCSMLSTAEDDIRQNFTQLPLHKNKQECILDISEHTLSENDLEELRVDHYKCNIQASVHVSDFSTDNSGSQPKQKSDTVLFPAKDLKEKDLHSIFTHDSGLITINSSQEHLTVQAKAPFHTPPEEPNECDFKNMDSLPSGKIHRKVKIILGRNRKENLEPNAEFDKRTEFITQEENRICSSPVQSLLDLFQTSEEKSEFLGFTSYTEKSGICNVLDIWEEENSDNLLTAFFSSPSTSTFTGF
Chain of CDC7/DBF4 (Cell division cycle 7-related protein kinase/Activator of S phase kinase) (O00311 whole entry): as the sequence (O00311 whole entry) above
Chain of Cyclin-dependent kinase 1/cyclin B1 (P06493 whole entry): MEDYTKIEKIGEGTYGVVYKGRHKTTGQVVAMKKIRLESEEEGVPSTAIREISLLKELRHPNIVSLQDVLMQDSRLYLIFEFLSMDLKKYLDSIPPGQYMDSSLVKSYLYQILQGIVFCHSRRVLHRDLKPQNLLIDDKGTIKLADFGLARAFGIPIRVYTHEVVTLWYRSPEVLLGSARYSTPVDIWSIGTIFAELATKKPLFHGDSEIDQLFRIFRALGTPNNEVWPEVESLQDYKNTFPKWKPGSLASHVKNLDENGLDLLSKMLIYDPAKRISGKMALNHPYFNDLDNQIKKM
Chain of Cyclin-dependent kinase 1/cyclin B1 (P14635 whole entry, further chain): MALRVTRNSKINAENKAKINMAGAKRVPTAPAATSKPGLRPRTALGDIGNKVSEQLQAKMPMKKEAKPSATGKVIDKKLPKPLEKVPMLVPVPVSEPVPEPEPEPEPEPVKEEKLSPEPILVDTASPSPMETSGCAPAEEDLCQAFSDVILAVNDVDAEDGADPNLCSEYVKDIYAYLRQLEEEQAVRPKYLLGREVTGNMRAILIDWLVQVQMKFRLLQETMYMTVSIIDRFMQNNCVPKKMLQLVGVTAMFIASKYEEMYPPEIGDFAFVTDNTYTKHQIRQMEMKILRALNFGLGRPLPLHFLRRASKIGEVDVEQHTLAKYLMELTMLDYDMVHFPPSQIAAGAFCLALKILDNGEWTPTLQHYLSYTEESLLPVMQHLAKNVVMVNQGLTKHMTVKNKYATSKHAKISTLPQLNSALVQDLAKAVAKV
Chain of CDK9/cyclin T1 (O60563 whole entry): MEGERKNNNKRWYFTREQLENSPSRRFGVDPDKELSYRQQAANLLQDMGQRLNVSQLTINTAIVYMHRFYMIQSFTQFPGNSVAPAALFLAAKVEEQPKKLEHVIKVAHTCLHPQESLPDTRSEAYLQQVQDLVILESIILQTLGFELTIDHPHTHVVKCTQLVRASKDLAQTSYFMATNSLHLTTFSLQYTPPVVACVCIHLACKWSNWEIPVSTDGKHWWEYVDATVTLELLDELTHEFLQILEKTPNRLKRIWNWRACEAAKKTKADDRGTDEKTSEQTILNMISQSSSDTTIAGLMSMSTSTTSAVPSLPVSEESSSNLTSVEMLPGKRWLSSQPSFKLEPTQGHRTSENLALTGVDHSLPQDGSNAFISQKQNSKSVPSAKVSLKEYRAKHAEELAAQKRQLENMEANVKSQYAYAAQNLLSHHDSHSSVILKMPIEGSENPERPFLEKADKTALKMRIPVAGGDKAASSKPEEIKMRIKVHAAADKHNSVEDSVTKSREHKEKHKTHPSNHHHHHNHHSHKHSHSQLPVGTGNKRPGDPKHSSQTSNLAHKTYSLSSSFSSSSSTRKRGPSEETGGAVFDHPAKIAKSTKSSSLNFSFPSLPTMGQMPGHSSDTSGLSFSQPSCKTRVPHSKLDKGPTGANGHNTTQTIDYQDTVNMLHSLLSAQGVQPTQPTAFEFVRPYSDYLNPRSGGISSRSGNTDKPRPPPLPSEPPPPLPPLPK
Chain of CDK9/cyclin T1 (P50750 whole entry): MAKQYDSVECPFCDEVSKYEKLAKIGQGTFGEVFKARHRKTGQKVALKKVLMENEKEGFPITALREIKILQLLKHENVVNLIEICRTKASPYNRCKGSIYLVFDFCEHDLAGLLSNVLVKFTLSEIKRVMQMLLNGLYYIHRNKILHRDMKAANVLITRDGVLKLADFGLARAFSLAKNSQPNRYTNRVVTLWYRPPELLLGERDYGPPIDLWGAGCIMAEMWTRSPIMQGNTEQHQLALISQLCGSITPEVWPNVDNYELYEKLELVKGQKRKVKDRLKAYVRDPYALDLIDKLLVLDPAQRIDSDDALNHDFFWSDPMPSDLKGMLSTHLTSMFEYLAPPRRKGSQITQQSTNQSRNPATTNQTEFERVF

Compound | IC50 [1] | IC50 [2] | microsomal CLint [3] | IC50 [4] | microsomal CLint [5] | also measured
CC[C@@H](Nc1nnc(-c2c[nH]c3ncccc23)o1)c1ccccc1 | 4 nM | 1700 nM | 70 µL/min/mg | 150 nM | 29 µL/min/mg | 
C[C@@H](Nc1nnc(-c2c[nH]c3ncccc23)o1)c1ccccc1 | 32 nM | 310 nM | 64 µL/min/mg | 370 nM | 25 µL/min/mg | Drug metabolism (Hepatocyte): Active
Nc1n[nH]c2ccc(-c3nnc(NCc4ccccc4)o3)cc12 | 11 nM | 230 nM | 26 µL/min/mg | 1200 nM | 74 µL/min/mg | 
c1ccc(CNc2nnc(-c3c[nH]c4ncccc34)o2)cc1 | 24 nM | 150 nM | 31 µL/min/mg | 780 nM | 40 µL/min/mg | Ratio IC50 (Homo sapiens): 6
c1ccc(CNc2nnc(-c3ccc4cnccc4c3)o2)cc1 | 17 nM | 350 nM | 120 µL/min/mg | 710 nM | 166 µL/min/mg | clearance [6]: 300 mL/min/kg; Vd [7]: 4.3 L/kg; MRT [8]: 0.2 h
c1ccc(CNc2nnc(-c3ccc4[nH]ncc4c3)o2)cc1 | 20 nM | 170 nM | 98 µL/min/mg | 730 nM | 402 µL/min/mg | 
CC(C)(Nc1nnc(-c2c[nH]c3ncccc23)o1)c1ccccc1 | 120 nM | 7 nM | 30 µL/min/mg | 6200 nM | 35 µL/min/mg | 
Fc1ccccc1[C@H](Nc1nnc(-c2c[nH]c3ncccc23)o1)C1CC1 | 0.85 nM | 240 nM | 59 µL/min/mg | 20 nM | 63 µL/min/mg | Remaining Ser53 phospho-MCM2 vs control (Mus musculus [9]): 46%; clearance [10]: 33.3 mL/min/kg; Remaining phospho-MCM2 (% of control) (Mus musculus [11]): 38%; MRT [12]: 2.7 h; Cp(f) (Plasma [13]): 60 nM; solubility [14]: 5 µg/mL (≈ 14.3 µM); Cp(f) (Plasma [15]): 150 nM; IC50 (CDK9/cyclin T1): 31 nM; bioavailability [16]: 35%; IC50 (HCT-116): 880 nM; IC50 [17]: 1600 nM; Vd [18]: 5.3 L/kg
Fc1cnc2[nH]cc(-c3nnc(N[C@@H](c4cccnc4F)C4CC4)o3)c2c1 | 1.1 nM | 670 nM | < 14 µL/min/mg | 32 nM | 20 µL/min/mg | Remaining Ser53 phospho-MCM2 vs control (Mus musculus [9]): 30%; Vd [19]: 3.3 L/kg; clearance [20]: 28.3 mL/min/kg; Remaining phospho-MCM2 (% of control) (Mus musculus [11]): 46%; Cp(f) (Plasma [13]): 300 nM; solubility [14]: 160 µg/mL (≈ 434 µM); MRT [21]: 1.9 h; Cp(f) (Plasma [15]): 610 nM; IC50 (CDK9/cyclin T1): 460 nM; bioavailability [16]: 50%; IC50 (HCT-116): 2400 nM; IC50 [17]: 6600 nM; Activity (Mus musculus [22]): tde
c1ccc(CNc2nnc(-c3nc4ccncc4s3)o2)cc1 | 2300 nM | 19000 nM | 23 µL/min/mg | > 50000 nM | 66 µL/min/mg | 
C[C@H](Nc1nnc(-c2c[nH]c3ncccc23)o1)c1ccccc1 | 35 nM | 98 nM | 15 µL/min/mg | 2600 nM | 17 µL/min/mg | 
CC(C)[C@@H](Nc1nnc(-c2c[nH]c3ncccc23)o1)c1ccccc1 | 2 nM | 1200 nM | 66 µL/min/mg | 140 nM | 51 µL/min/mg | 
c1ccc(CNc2nnc(-c3c[nH]c4ncccc34)o2)nc1 | 170 nM | 2500 nM | < 14 µL/min/mg | 13000 nM | 14 µL/min/mg | 
